Consider four compounds from ChEMBL document CHEMBL1140137, “Synthesis, ex vivo evaluation, and radiolabeling of potent 1,5-diphenylpyrrolidin-2-one cannabinoid subtype-1 receptor ligands as candidates for in vivo imaging” (J Med Chem, 2008).

The Kb is the equilibrium dissociation constant of an antagonist, usually derived from a functional assay.

Data set [1] can be described thus: Drug uptake in Rimonabant pretreated Sprague-Dawley rat CB1 rich frontal cerebral cortex at […], iv after 8 hrs. The arrangement: route intravenous. As to conditions: read-out: Drug uptake. Format: ADME, organism-based. The essentials:
(§1)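 Adult male Sprague-Dawley rats (225–250 g) were used, three per time point. […] Ligand was dosed at 30 μg/kg i.v. in intralipid/1% AcOH diluted with water. Frontal cortex was taken at 0.25–8 h, homogenized in MeCN/0.1% HCO2H, centrifuged, and the supernatant quantified by LC-MS (ng/g).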

The nature of data set [2]: Drug uptake in Sprague-Dawley rat frontal cerebral cortex at 30 μg/kg, iv after 0.5 hrs.
A short description of data set [3]: Drug uptake in Sprague-Dawley rat frontal cerebral cortex at 30 μg/kg, iv after 8 hrs.
For a further data set, the species on record is Homo sapiens. As to the kind of experiment: Selectivity for human CB1 receptor over human CB2 receptor. The method, boiled down:
(§2)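 GTPγ35S binding was read by anti-Gi antibody-capture scintillation proximity assay. Membranes came from CHO cells expressing human CB1 and from Sf9 cells expressing human CB2. Antagonist dose-responses were run against methanandamide at 80% efficacious dose. Kb = IC50/(1+[agonist]/EC50), with four-parameter fits. Values are the mean ± SEM of at least three independent determinations. Selectivity was taken from the CB1 and CB2 Kb values.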

Data set [4] in a line: Drug uptake in Rimonabant pretreated Sprague-Dawley rat CB1 rich frontal cerebral cortex at […], iv after 0.25 hrs. Format: ADME, organism-based. The arrangement: route intravenous. Conditions: read-out: Drug uptake. The essentials:
as §1

Data set [5] addresses Cannabinoid receptor 2 (Homo sapiens) (UniProt P34972). The data set is described as follows: Antagonist activity at human CB2 receptor in Sf9 cells assessed as GTPgammaS binding. Format: functional, cell-based. The essentials:
as §2
A general note: Binding of GTPγS marks nucleotide exchange on a G protein.

A short description of data set [6]: Drug uptake in Sprague-Dawley rat frontal cerebral cortex at 30 μg/kg, iv after 0.25 hrs.

Sequence of Cannabinoid receptor 2 (Homo sapiens) (P34972 whole entry): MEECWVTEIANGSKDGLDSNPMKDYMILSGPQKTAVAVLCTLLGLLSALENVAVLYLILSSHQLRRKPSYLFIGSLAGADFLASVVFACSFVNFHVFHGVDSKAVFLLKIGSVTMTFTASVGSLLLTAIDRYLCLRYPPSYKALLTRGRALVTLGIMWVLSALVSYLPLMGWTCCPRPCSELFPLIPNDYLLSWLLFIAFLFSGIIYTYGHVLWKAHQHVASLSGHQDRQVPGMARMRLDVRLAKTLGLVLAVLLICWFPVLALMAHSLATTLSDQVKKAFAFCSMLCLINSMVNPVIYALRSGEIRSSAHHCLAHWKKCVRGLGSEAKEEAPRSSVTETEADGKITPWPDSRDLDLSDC

Take `COc1cccc([C@H]2C[C@@H](N[C@H](C)c3ccc(F)cc3)C(=O)N2c2ccc(C(F)(F)F)cc2)c1`: the concentration at 8 h in data set [1] turned out to be 0.8 ng/g; in data set [3] it was 10.5 ng/g. Further, in data set [2], the concentration at 0.5 h stood at 48 ng/g. Also, the Selectivity ratio in the data set filed under Homo sapiens came to 2160. For the same compound, the concentration at 0.25 h in data set [4] came out at 17.3 ng/g. Also, the Kb in data set [5] was determined as 466 nM.

For `C[C@@H](N[C@@H]1C[C@H](c2cccc(OCF)c2)N(c2ccc(C(F)(F)F)cc2)C1=O)c1ccccc1`, the concentration at 0.5 h in data set [2] is 39.3 ng/g. In data set [3], this compound displayed a concentration at 8 h of 8.2 ng/g. In addition, the Selectivity ratio in the data set filed under Homo sapiens turned out to be 3580. The concentration at 0.25 h in data set [4] was 9.7 ng/g. The Kb in data set [5] was 669 nM.

As for `COc1cccc([C@H]2C[C@@H](N[C@H](C)c3ccccc3)C(=O)N2c2ccc(C(F)(F)F)cc2)c1` [MEPPEP], the concentration at 0.25 h in data set [6] was 39 ng/g; in data set [4], 11.5 ng/g. Besides, the concentration at 8 h in data set [3] stood at 8.5 ng/g.

With `C[C@@H](N[C@@H]1C[C@H](c2cccc(OCCF)c2)N(c2ccc(C(F)(F)F)cc2)C1=O)c1ccccc1`, the values for the concentration at 0.25 h in data set [6] and in data set [4] were 22 ng/g and 6.5 ng/g, respectively. This compound came in with a concentration at 8 h in data set [3] of 0.7 ng/g. The Selectivity ratio in the data set listed under Homo sapiens was more than 19500. Also, the Kb in data set [5] was more than 8260 nM.
